Results pooled from the literature.
Protocols differ between the studies behind these lines.
Organism: Nakaseomyces glabratus
Read-out: microbial growth

C[C@@H]1[C@H](O)[C@@H](C)/C=C/C=C/C=C/C=C/C=C/C=C/C=C/[C@H](O[C@@H]2O[C@H](C)[C@@H](O)[C@H](N)[C@@H]2O)C[C@@H]2O[C@](O)(C[C@@H](O)C[C@@H](O)[C@H](O)CC[C@@H](O)C[C@@H](O)CC(=O)O[C@H]1C)C[C@H](O)[C@H]2C(=O)O — MIC (broth dilution): 1.25 µg/mL
CCCCCCCCOc1c(OC)cc(NC(C)CCCNC(=O)C2CCCN2)c2nc(C(C)(C)C)ccc12 (centres unmarked) — MIC (broth dilution; ATCC90030): 20 µg/mL
CCC(C#Cc1c(C)nc(N)nc1N)c1cc(OC)c(OC)c(OC)c1 (centres unmarked) — MIC (resazurin): 89 µg/mL
CCCCCOc1c(OC)cc(NC(C)CCCNC(=O)C(N)C(C)CC)c2nc(C(C)(C)C)ccc12 (centres unmarked) — MIC (broth dilution; ATCC90030): > 20 µg/mL
OC(CNCCN1CCOCC1)(Cn1cncn1)c1ccc(F)cc1F (centres unmarked) — MIC (broth dilution; ATCC2001; 48 h): 31.3 µg/mL
C[C@@H]1[C@H](O)[C@@H](C)/C=C/C=C/C=C/C=C/C=C/C=C/C=C/[C@H](O[C@@H]2O[C@H](C)[C@@H](O)[C@H](N)[C@@H]2O)C[C@@H]2O[C@](O)(C[C@@H](O)C[C@@H](O)[C@H](O)CC[C@@H](O)C[C@@H](O)CC(=O)O[C@H]1C)C[C@H](O)[C@H]2C(=O)O — MIC (ATCC90030): 0.68 µM
C[C@@H]1[C@H](O)[C@@H](C)/C=C/C=C/C=C/C=C/C=C/C=C/C=C/[C@H](O[C@@H]2O[C@H](C)[C@@H](O)[C@H](N)[C@@H]2O)C[C@@H]2O[C@](O)(C[C@@H](O)C[C@@H](O)[C@H](O)CC[C@@H](O)C[C@@H](O)CC(=O)O[C@H]1C)C[C@H](O)[C@H]2C(=O)O — MIC (broth dilution; ATCC90030): 0.63 µg/mL
OC(Cn1cncn1)(Cn1cncn1)c1ccc(F)cc1F — MIC (broth dilution; MY1381): 8 µg/mL
Fc1ccc(C2(Cn3cncn3)CO2)c(F)c1 (centres unmarked) — MIC (broth dilution; ATCC2001; 48 h): > 31.3 µg/mL
COc1cc(NC(C)CCCN)c2nc(C(C)(C)C)ccc2c1Oc1ccc(Cl)c(Cl)c1 (centres unmarked) — MIC (broth dilution; ATCC90030): 20 µg/mL
CCCCCCCCCCN1CCNCC1 — MIC (broth dilution; ATCC2001; 48 h): 7.8 µg/mL
OC(Cn1cncn1)(Cn1cncn1)c1ccc(F)cc1F — MIC (clinical isolate): 4 µg/mL
CCCCCCCCCCCCCCN1CCNCC1 — MIC (broth dilution; ATCC2001; 48 h): 0.975 µg/mL
COc1cc(-c2ccc(C(C)(C)C)cc2)cc(C(C)C#Cc2c(C)nc(N)nc2N)c1 (centres unmarked) — MIC (resazurin): 207 µg/mL
